Published values gathered from unrelated publications.
Protocols differ between the studies behind these lines.
Target: Serine/threonine-protein kinase 17A (STK17A, Homo sapiens, UniProt Q9UEE5)
Residues used in one study (Q9UEE5 1-414): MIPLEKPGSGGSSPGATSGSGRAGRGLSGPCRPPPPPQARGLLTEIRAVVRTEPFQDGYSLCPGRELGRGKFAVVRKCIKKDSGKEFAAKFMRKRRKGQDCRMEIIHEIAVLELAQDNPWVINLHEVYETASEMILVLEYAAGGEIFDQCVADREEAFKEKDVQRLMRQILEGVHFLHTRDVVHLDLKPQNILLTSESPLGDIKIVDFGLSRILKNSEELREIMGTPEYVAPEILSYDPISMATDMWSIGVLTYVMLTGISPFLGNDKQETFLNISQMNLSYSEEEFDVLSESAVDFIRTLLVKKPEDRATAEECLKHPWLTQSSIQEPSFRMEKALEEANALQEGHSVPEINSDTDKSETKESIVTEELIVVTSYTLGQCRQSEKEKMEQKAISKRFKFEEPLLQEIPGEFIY

Compound	read-out	action	method	tested at	measurement	value
Cn1cc(-c2cccc(N3CCc4c(sc5c4CC(C)(C)C5)C3=O)c2CO)cc(Nc2ccncn2)c1=O	enzyme activity	inhibitor		1 µM	inhibition	-5%
O=c1[nH]c2ccccc2n1C1CCN(Cc2ccc(-c3[nH]c4cc5ncnc5cc4nc3-c3ccccc3)cc2)CC1	cell-free assay			0.5 µM	remaining signal	98.2%
Cn1cncc1[C@](O)(COc1ccc(C#N)cc1-c1ccc(OC(F)(F)F)cc1)c1ccc(C#N)cc1	cell-free assay		competition with immobilised ligand	1 µM	remaining binding	100%
Cn1cc(-c2cc(F)cc(N3CCn4c(cc5c4CCCC5)C3=O)c2CO)cc(Nc2ccc(N3CCN(C4COC4)CC3)cn2)c1=O	enzyme activity	inhibitor		0.1 µM	inhibition	3%
C#Cc1n[nH]c2c(-c3cn([C@@H](C)c4ccccn4)c(=O)[nH]c3=O)cc(F)cc12	enzyme activity	inhibitor		0.1 µM	inhibition	-0.6%
Nc1ncc(-c2nc(N3CCOCC3)nc(N3CCOCC3)n2)c(C(F)F)n1	binding		competition with immobilised ligand	10 µM	remaining binding	89%
Cc1nn(C)cc1-c1nc2c(N3CCN(Cc4ccc(Cl)cc4)CC3)c(Cl)cnc2[nH]1	binding		competition with immobilised ligand	1 µM	remaining binding	13%
CC(C)(C)c1cc(C=C(C#N)C#N)cc(Br)c1O	enzyme activity	inhibitor		0.5 µM	remaining activity	92.3%
C#Cc1n[nH]c2c(-c3cn([C@@H](C)c4ccccc4)c(=O)[nH]c3=O)cc(F)cc12	enzyme activity	inhibitor		0.1 µM	inhibition	1.1%
COc1ncccc1-c1cnn2ccc(N3CCN(C(=O)OC(C)C)CC3)nc12	binding		competition with immobilised ligand	1 µM	remaining binding	6.4%
